# Marks after values point to notes of the source that are not given here.
# Tests used:
# [1] = target: T1, FAAH (Rattus norvegicus, UniProt P97612); assay: Irreversible binding of [11C]-radiotracers to FAAH in rat brain parenchyma; format: in vivo
# T1 sequence (P97612 1-579): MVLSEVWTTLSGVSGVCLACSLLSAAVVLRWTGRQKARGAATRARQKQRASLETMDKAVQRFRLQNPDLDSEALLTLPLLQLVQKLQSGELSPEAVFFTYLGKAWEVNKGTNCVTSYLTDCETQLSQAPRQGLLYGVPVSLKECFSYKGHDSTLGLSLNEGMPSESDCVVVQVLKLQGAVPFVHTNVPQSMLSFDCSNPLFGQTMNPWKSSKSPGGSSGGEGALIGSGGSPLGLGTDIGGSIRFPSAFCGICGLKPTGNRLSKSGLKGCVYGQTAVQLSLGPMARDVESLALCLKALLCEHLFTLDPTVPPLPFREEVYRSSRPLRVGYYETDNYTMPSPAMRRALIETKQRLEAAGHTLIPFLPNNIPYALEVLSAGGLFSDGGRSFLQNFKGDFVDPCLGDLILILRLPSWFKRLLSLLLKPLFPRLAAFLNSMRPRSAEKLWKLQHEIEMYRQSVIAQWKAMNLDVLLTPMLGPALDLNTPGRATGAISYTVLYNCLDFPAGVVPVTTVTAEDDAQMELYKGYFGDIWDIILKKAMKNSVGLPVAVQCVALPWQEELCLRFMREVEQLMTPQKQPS
# [2] = Biodistribution of [11C]-radiotracers in rat brain; format: in vivo; settings: mean (n = 5) ± SD
# Summary of the method: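 Conscious restrained rats (n = 5/time point) received 30–60 MBq [11C]-radiotracer (70–170 GBq/μmol; 0.3–0.8 nmol) iv by tail vein in buffered saline with 0.5% Tween 80. After decapitation, brain regions were excised, blotted, weighed, gamma-counted and decay-corrected against injected-dose standards. SUV = %ID/g […] body weight (kg). Blocking groups got an FAAH inhibitor (2 mg/kg ip, saline/Tween 80) or vehicle 30 min before. Student's t test.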
smiles,measurement,setting,value
"O=C(NC1CCCCC1)Oc1cc(O)cc(-c2ccccc2)c1 [[^11C]1, [^11C-carbonyl]N-cyclohexyl-5-hydroxy[1,1′-biphenyl]-3-ylcarbamic acid ester]",% bound (irreversibly) at 60 min postinjection,[1],about 90%
same,"Regional brain uptake, cortex (2 min)",[2]; 2 min post iv injection,2.40 ± 0.18 SUV
same,"Regional brain uptake, hypothalamus (2 min)",[2]; 2 min post iv injection,1.61 ± 0.23 SUV
same,"Regional brain uptake, cortex (40 min)",[2]; 40 min post iv injection,2.49 ± 0.25 SUV
same,"Regional brain uptake, hypothalamus (40 min)",[2]; 40 min post iv injection,1.14 ± 0.13 SUV
same,"Regional brain uptake, cortex (40 min, blocked)","[2]; 40 min post iv injection, pretreated with compound 2 (2 mg/kg, ip)",0.36 ± 0.04 ^b SUV
